Source: article PMC9016771 (ACS chemical neuroscience, 2021)
Read-outs that look alike come from different tables or passages of the source.

Legend:
hCB2 = hCB2 (Homo sapiens, UniProt P34972); assay: Radioligand binding; conditions: hCB2-HEK membranes
rCB1 = rCB1 (Rattus norvegicus, UniProt P20272); assay: Radioligand binding; conditions: for Ki: cis photoisomer (irradiated with 366 nm UV light), rat brain membranes, 0.6 nM [3H]CP55940; for CB1 trans/cis ratio: ratio Ki(trans)/Ki(cis) at CB1
[1] = assay type: physicochemical; conditions: for cis form at photostationary state: UV light at 366 nm, quantified by HPLC
Method in brief: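 Photostationary states measured by UV/vis spectroscopy in 10 mm path cuvettes. Cis form produced by 366 nm irradiation; trans form by 454 nm blue light. HPLC chromatograms track isomer distribution at each stationary state. Repeated switching cycles check for photofatigue. Thermal stability of the cis form followed over >3 h in buffer pH 7.4 at 37 °C.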

hCB1 = hCB1 (Homo sapiens, UniProt P21554); assay type: cell-based
Sequence of hCB1 (P21554 whole entry): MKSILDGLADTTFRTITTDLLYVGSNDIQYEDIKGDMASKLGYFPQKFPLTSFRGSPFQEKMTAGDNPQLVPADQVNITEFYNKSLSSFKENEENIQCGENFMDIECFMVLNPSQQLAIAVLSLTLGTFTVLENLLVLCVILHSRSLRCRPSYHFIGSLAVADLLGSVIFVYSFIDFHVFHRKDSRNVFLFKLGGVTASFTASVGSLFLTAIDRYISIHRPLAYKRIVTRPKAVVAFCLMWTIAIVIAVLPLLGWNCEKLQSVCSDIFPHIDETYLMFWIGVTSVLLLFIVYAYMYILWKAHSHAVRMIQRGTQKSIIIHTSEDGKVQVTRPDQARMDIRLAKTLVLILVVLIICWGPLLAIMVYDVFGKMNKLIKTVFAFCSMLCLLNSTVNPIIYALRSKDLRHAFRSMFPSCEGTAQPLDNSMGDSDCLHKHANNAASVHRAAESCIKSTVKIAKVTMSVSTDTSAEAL
Method in brief: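 CHO-K1 cells express hCB1 coupled through Gαq16, so receptor activation gives intracellular calcium mobilization. Calcium flux is monitored with calcium-5 fluorescent dye on an automated fluorescence plate reader. Antagonist apparent affinity (Ke) is derived from the functional response.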

Sequence of hCB2 (P34972 whole entry): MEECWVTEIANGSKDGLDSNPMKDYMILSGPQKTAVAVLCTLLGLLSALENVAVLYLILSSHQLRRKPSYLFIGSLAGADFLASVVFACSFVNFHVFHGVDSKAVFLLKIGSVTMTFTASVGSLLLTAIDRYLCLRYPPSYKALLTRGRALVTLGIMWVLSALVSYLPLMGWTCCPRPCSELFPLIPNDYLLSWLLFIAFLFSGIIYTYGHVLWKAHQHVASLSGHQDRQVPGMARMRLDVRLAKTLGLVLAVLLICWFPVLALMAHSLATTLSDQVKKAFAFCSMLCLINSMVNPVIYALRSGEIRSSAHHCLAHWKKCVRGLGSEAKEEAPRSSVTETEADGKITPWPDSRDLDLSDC
Sequence of rCB1 (P20272 whole entry): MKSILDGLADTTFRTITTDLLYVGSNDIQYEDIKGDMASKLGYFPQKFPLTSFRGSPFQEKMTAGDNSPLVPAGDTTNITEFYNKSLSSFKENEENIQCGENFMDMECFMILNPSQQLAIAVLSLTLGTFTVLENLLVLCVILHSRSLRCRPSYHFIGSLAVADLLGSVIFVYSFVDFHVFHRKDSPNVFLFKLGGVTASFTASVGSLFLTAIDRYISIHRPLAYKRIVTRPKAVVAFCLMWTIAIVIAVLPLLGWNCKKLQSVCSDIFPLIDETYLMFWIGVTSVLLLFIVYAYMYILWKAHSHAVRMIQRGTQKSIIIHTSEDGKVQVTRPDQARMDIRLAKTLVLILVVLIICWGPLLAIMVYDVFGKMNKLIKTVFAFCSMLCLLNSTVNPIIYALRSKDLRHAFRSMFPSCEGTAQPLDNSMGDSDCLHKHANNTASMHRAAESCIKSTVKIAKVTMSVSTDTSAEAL

Row | Compound | [3H]CP55950 displ at 10 μM (CB2) (hCB2; cis photoisomer (366 nm)) | [3H]CP55950 displ at 10 μM (CB2) (hCB2; trans photoisomer (454 nm)) | Ki (rCB1; CB1 (Ki ± SD)) | CB1 trans/cis ratio (rCB1) | Ki (rCB1; read-out: CB1 (Ki ± SD)) | cis form at photostationary state [1] | thermal stability ([1]; buffer pH 7.4, 37 °C) | Kb (hCB1) | [3H]CP55950 displ at 10 μM (CB2) (hCB2; reference compound, no photoisomer) | reversal in the photoconversion ([1]; after being stored in the dark for 2 h)
1 | Cc1ccccc1/N=N/c1c(C)c(C(=O)NN2CCCCC2)nn1-c1ccc(Cl)cc1Cl [9d, 1-(2,4-Dichlorophenyl)-4-methyl-5-[(1E)-2-(2-methylphenyl)diazen-1-yl]-N-(piperidin-1-yl)pyrazole-3-carboxamide] | 45% | 68% | 384 ± 40 nM | 0.76 | – | – | – | – | – | –
2 | Cc1c(C(=O)NCc2cccc(/N=N/c3ccccc3)c2)nn(-c2ccc(Cl)cc2Cl)c1-c1ccc(Cl)cc1 [16b, 5-(4-Chlorophenyl)-1-(2,4-dichlorophenyl)-4-methyl-N-((3-[(1E)-2-phenyldiazen-1-yl]phenyl)methyl)pyrazole-3-carboxamide] | <10% | 14% | – | 1.23 | 311 ± 196 nM | – | – | – | – | –
3 | Cc1c(C(=O)NN2CCCCC2)nn(-c2ccc(Cl)cc2Cl)c1/N=N/c1cccc(Cl)c1Cl [9b, 1-(2,4-Dichlorophenyl)-4-methyl-5-[(E)-2-(2,3-dichlorophenyl)diazen-1-yl]-N-(piperidin-1-yl)-1H-pyrazole-3-carboxamide] | 61% | 81% | 716 ± 26 nM | 0.83 | – | approximately 50% | – | – | – | –
4 | Cc1c(C(=O)NCc2ccc(/N=N/c3ccc4c(c3)COC4)cc2)nn(-c2ccc(Cl)cc2Cl)c1-c1ccc(Cl)cc1 [16d, 5-(4-Chlorophenyl)-1-(2,4-dichlorophenyl)-N-((4-[(1E)-2-(1,3-dihydro-2-benzofuran-5-yl)diazen-1-yl]phenyl)methyl)-4-methyl-1H-pyrazole-3-carboxamide] | <10% | 32% | 221 ± 109 nM | 2.72 | – | – | – | – | – | –
5 | Cc1c(C(=O)NCc2ccccc2/N=N/c2ccccc2)nn(-c2ccc(Cl)cc2Cl)c1-c1ccc(Cl)cc1 [16c, 5-(4-Chlorophenyl)-1-(2,4-dichlorophenyl)-4-methyl-N-((2-[(1E)-2-phenyldiazen-1-yl]phenyl)methyl)-1H-pyrazole-3-carboxamide] | 14% | 46% | – | 1.58 | 142 ± 28 nM | – | – | – | – | –
6 | Cc1c(/N=N/c2cccc(Cl)c2Cl)nn(-c2ccc(Cl)cc2Cl)c1-c1ccc(Cl)cc1 [14b, 5-(4-Chlorophenyl)-1-(2,4-dichlorophenyl)-3-[(E)-2-(2,3-dichlorophenyl)diazen-1-yl]-4-methyl-1H-pyrazole] | 60% | 31% | 195 ± 63 nM | – | – | approximately 50% | – | – | – | –
7 | Cc1c(C(=O)NCc2ccc(/N=N/c3ccccc3)cc2)nn(-c2ccc(Cl)cc2Cl)c1-c1ccc(Cl)cc1 [16a, 5-(4-Chlorophenyl)-1-(2,4-dichlorophenyl)-4-methyl-N-((4-[(1E)-2-phenyldiazen-1-yl]phenyl)methyl)-1H-pyrazole-3-carboxamide] | <10% | <10% | 29 ± 2.8 nM | – | – | – | > 3 h | ~85.3 nM | – | –
8 | Cc1c(C(=O)NN2CCCCC2)nn(-c2ccc(Cl)cc2Cl)c1-c1ccc(Cl)cc1 [rimonabant, reference compound] | – | – | – | – | – | – | – | – | <10% | –
9 | Cc1c(C(=O)NN2CCCCC2)nn(-c2ccc(Cl)cc2Cl)c1/N=N/c1ccccc1 [9a, 1-(2,4-Dichlorophenyl)-4-methyl-5-[(E)-2-phenyldiazen-1-yl]-N-(piperidin-1-yl)-1H-pyrazole-3-carboxamide] | 14% | 51% | 461 ± 337 nM | 1.0 | – | – | – | – | – | –
10 | Cc1c(/N=N/c2ccccc2)nn(-c2ccc(Cl)cc2Cl)c1-c1ccc(Cl)cc1 [14a, 5-(4-Chlorophenyl)-1-(2,4-dichlorophenyl)-4-methyl-3-[(E)-2-phenyldiazen-1-yl]-1H-pyrazole] | 21% | <10% | 249 ± 155 nM | 2.16 | – | – | – | – | – | –
11 | Cc1c(C(=O)NN2CCCCC2)nn(-c2ccc(Cl)cc2Cl)c1/N=N/c1ccc(Cl)cc1Cl [9c, 1-(2,4-Dichlorophenyl)-5-[(E)-2-(2,4-dichlorophenyl)diazen-1-yl]-4-methyl-N-(piperidin-1-yl)-1H-pyrazole-3-carboxamide] | 55% | 62% | 358 ± 62 nM | 1.11 | – | approximately 50% | – | – | – | 45%
12 | Cc1cccc(/N=N/c2c(C)c(C(=O)NN3CCCCC3)nn2-c2ccc(Cl)cc2Cl)c1 [9e, 1-(2,4-Dichlorophenyl)-4-methyl-5-[(1E)-2-(3-methylphenyl)diazen-1-yl]-N-(piperidin-1-yl)-1H-pyrazole-3-carboxamide] | 46% | 65% | 679 ± 160 nM | 0.60 | – | – | – | – | – | –
